Experimental data as given in ChEMBL document CHEMBL1629690, “Development of hexadecyloxypropyl tenofovir (CMX157) for treatment of infection caused by wild-type and nucleoside/nucleotide-resistant HIV” (Antimicrob Agents Chemother, 2010).

Tests used:
[1] = test system: HeLa; assay: Cytotoxicity against human HeLa cells after 24 hrs by XTT assay; format: cell-based
Procedure, shortened: (§1)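 Six-concentration growth-inhibition test: 10 to 0.032 μM for the prodrug and TDF, up to 100 μM for TFV, with Triton X-100 run in parallel. Cell lines were split 1:2 the day before and seeded at 5 × 10^3 to 2 × 10^4 cells/well, with adherent lines left overnight. Dendritic cells were derived with GM-CSF/IL-4 for 7 days, then LPS 10 ng/ml for 2 days. Viability was read by XTT.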

[2] = test system: PBMC; assay: Cellular uptake in PHA/IL-2-stimulated human PBMC at 10 uM assessed as TFV-diphosphate after 24 hrs by MS/MS analysis; format: ADME, cell-based
Procedure, shortened: (§2)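 PHA-stimulated (4 μg/ml PHA, 48 to 72 h; 20 U/ml rhIL-2) human PBMCs at 2 × 10^6 cells/ml in RPMI 1640 with 15% FBS, given tenofovir or prodrug (final 0.01 to 10 μM) for 24 h at 37°C. Cells washed three times in cold 0.9% NaCl, counted, and 1 × 10^7 cell aliquots pelleted. TFV, TFV-MP and TFV-PP were separated by ion-pairing reverse-phase LC and detected by positive-ion electrospray MS. Output is pmol per 10^6 cells.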

[3] = test system: CEM-SS; assay: Cytotoxicity against human CEM-SS cells after 24 hrs by XTT assay; format: cell-based; procedure, shortened: as §1
[4] = test system: PBMC; assay: Cellular uptake in PHA/IL-2-stimulated human PBMC at 10 uM after 24 hrs by MS/MS analysis; format: ADME, cell-based; procedure, shortened: as §2
[5] = test system: PBMC; assay: Cellular uptake in human PBMC at 1 uM assessed as TFV-monophosphate level after 24 hrs by MS/MS analysis; format: ADME, cell-based
Procedure, shortened: (§3)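 Human PBMCs, unstimulated or PHA/IL-2-stimulated, at 2 × 10^6 cells/ml in RPMI 1640 with 15% FBS, exposed 24 h at 37°C to final 0.01, 0.1, 1.0 or 10 μM of the prodrug, or 1.0 or 10 μM tenofovir. After cold saline washes the cells were counted and 1 × 10^7-cell pellets made. TFV, TFV-MP and TFV-PP were measured by ion-pairing LC with positive-ion electrospray MS as pmol/10^6 cells.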

[6] = test system: HepG2; assay: Cytotoxicity against human HepG2 cells after 24 hrs by XTT assay; format: cell-based; conditions: hepg2, 24 h; procedure, shortened: as §1
[7] = Cytotoxicity against human ME180 cells after 24 hrs by XTT assay; format: cell-based; conditions: me-180, 24 h; procedure, shortened: as §1
[8] = test system: Human immunodeficiency virus 1; assay: Antiviral activity against HIV1 subtype B isolate Ba-L infected in human PBMC after 48 to 72 hrs by MTS assay; format: functional, organism-based; conditions: Human immunodeficiency virus 1, isolate Ba-L
Procedure, shortened: (§4)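 Fresh donor PBMCs, HIV- and HBV-seronegative, were stimulated with 4 μg/ml PHA for 48 to 72 h and kept on 20 U/ml rhIL-2. Cells pooled from at least two donors were seeded at 5 × 10^4 per well and infected at MOI ~0.1. Nine compound concentrations were run in triplicate wells for 7 days.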

[9] = test system: Human immunodeficiency virus 1; assay: Antiviral activity against HIV1 subtype A isolate 92RW009 infected in human PBMC after 48 to 72 hrs by MTS assay; format: functional, organism-based; conditions: Human immunodeficiency virus 1, isolate 92RW009; procedure, shortened: as §4
[10] = test system: Human immunodeficiency virus 1; assay: Antiviral activity against HIV1 subtype D isolate 92UG046 infected in human PBMC after 48 to 72 hrs by MTS assay; format: functional, organism-based; conditions: Human immunodeficiency virus 1, isolate 92UG046; procedure, shortened: as §4
[11] = test system: Human immunodeficiency virus 1; assay: Antiviral activity against HIV1 isolate JR-CSF infected in human PBMC after 48 to 72 hrs by MTS assay in presence of 15% human serum; format: functional; conditions: Human immunodeficiency virus 1, JRCSF ISOLATE
Procedure, shortened: (§5)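 This is the PHA/IL-2 PBMC assay run with JR-CSF preincubated with 8 × 10^6 pooled cells for 1 h at 37°C. Cells were then spinoculated at 200 × g for 1 h and held 2 h more. Infected cells (2.5 × 10^4) were added, without virus washout, to wells holding uninfected PBMCs and compound. Medium had 15% FBS, plus 0, 10, 15, 20 or 30% human serum.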

[12] = test system: Human immunodeficiency virus 1; assay: Antiviral activity against HIV1 subtype G isolate JV1083 infected in human PBMC after 48 to 72 hrs by MTS assay; conditions: Human immunodeficiency virus 1, isolate JV1083
[13] = test system: Human immunodeficiency virus 2; assay: Antiviral activity against HIV2 isolate CDC310342 infected in human PBMC after 48 to 72 hrs by MTS assay; format: functional, organism-based; conditions: Human immunodeficiency virus 2, isolate CDC310342; procedure, shortened: as §4
[14] = test system: PBMC; assay: Cellular uptake in PHA/IL-2-stimulated human PBMC at 0.01 uM assessed as TFV-monophosphate after 24 hrs by MS/MS analysis; format: ADME, cell-based; conditions: BLD = below limit of detection
Procedure, shortened: (§6)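 PHA/IL-2-stimulated PBMCs at 2 × 10^6 cells/ml (5 × 10^7 per flask) were exposed for 24 h at 37°C. Cells were washed three times in cold 0.9% NaCl and counted by trypan blue. Aliquots of 1 × 10^7 cells were pelleted. TFV, TFV-MP and TFV-PP were separated by ion-pairing reverse-phase gradient LC and detected by positive electrospray. Results are given as pmol/10^6 cells.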

[15] = test system: PBMC; assay: Cellular uptake in PHA/IL-2-stimulated human PBMC at 0.1 uM assessed as TFV-diphosphate after 24 hrs by MS/MS analysis; format: ADME, cell-based; procedure, shortened: as §6
[16] = test system: Human immunodeficiency virus 1; assay: Antiviral activity against HIV1 subtype G isolate RU132 infected in human PBMC after 48 to 72 hrs by MTS assay; format: functional, organism-based; conditions: Human immunodeficiency virus 1, isolate RU132; procedure, shortened: as §4
[17] = test system: PBMC; assay: Cellular uptake in PHA/IL-2-stimulated human PBMC at 10 uM assessed as TFV level after 24 hrs by MS/MS analysis; format: ADME, cell-based; procedure, shortened: as §2
[18] = test system: Human immunodeficiency virus 2; assay: Antiviral activity against HIV2 isolate CBL-20 infected in human PBMC after 48 to 72 hrs by MTS assay; format: functional, organism-based; conditions: Human immunodeficiency virus 2, isolate CBL-20; procedure, shortened: as §4
[19] = test system: Human immunodeficiency virus 1; assay: Antiviral activity against HIV1 isolate JR-CSF infected in human PBMC after 48 to 72 hrs by MTS assay in presence of 30% human serum; format: functional; conditions: Human immunodeficiency virus 1, JRCSF ISOLATE; procedure, shortened: as §5
[20] = test system: Human immunodeficiency virus 1; assay: Antiviral activity against HIV1 subtype A isolate 92UG029 infected in human MDM […] by MTS assay; format: functional, organism-based; conditions: Human immunodeficiency virus 1, isolate 92UG029
[21] = test system: PBMC; assay: Cellular uptake in PHA/IL-2-stimulated human PBMC at 0.1 uM assessed as TFV level after 24 hrs by MS/MS analysis; format: ADME, cell-based; conditions: BLD = below limit of detection; procedure, shortened: as §6
[22] = test system: Human immunodeficiency virus 1; assay: Antiviral activity against HIV1 subtype F isolate 93BR029 infected in human PBMC after 48 to 72 hrs by MTS assay; format: functional, organism-based; conditions: Human immunodeficiency virus 1, isolate 93BR029; procedure, shortened: as §4
[23] = test system: Human immunodeficiency virus 1; assay: Antiviral activity against HIV1 subtype B isolate 92TH026 infected in human PBMC after 48 to 72 hrs by MTS assay; format: functional, organism-based; conditions: Human immunodeficiency virus 1, isolate 92TH026; procedure, shortened: as §4
[24] = test system: Human immunodeficiency virus 1; assay: Antiviral activity against HIV1 subtype B isolate 92BR014 infected in human PBMC after 48 to 72 hrs by MTS assay; format: functional, organism-based; conditions: Human immunodeficiency virus 1, isolate 92BR014; procedure, shortened: as §4
[25] = test system: PBMC; assay: Cellular uptake in human PBMC at 1 uM assessed as TFV level after 24 hrs by MS/MS analysis; format: ADME, cell-based; procedure, shortened: as §3

Row | Structure (SMILES) | Activity [1] | Drug uptake [2] | Activity [3] | Activity [6] | Activity [7] | EC50 [9] | EC50 [10] | EC50 [12] | EC50 [13] | EC50 [16] | EC50 [18] | EC50 [20] | EC50 [22] | EC50 [23] | other results
1 | C[C@H](Cn1cnc2c(N)ncnc21)OCP(=O)(O)O [TENOFOVIR ANHYDROUS] | Non-toxic | 0.22 pmol/10^6 cells | Non-toxic | Non-toxic | Non-toxic |  |  |  |  |  |  |  |  |  | Drug uptake [4]: 0.09 pmol/10^6 cells; Drug uptake ([5]; BLD = below limit of detection): BLD
2 | CCCCCCCCCCCCCCCCOCCCOP(=O)(O)CO[C@H](C)Cn1cnc2c(N)ncnc21 [TENOFOVIR EXALIDEX] | Non-toxic | 5.5 pmol/10^6 cells | Non-toxic | Non-toxic | Non-toxic | 3.3 nM | 2.1 nM | 2.2 nM | 3.5 nM | 2.2 nM | 3.5 nM | 1.3 nM | 2.7 nM | 1.5 nM | EC50 [8]: 1.5 nM; EC50 [11]: 6.4 nM; Drug uptake [14]: BLD; Drug uptake [5]: 0.05 pmol/10^6 cells; Drug uptake [15]: 0.25 pmol/10^6 cells; Drug uptake [17]: 1.9 pmol/10^6 cells; EC50 [19]: 16 nM; Drug uptake [21]: BLD; EC50 [24]: 1.5 nM; Drug uptake [25]: 0.07 pmol/10^6 cells
3 | Cc1cn([C@H]2C[C@H](N=[N+]=[N-])[C@@H](CO)O2)c(=O)[nH]c1=O [ZIDOVUDINE] |  |  |  |  |  | 14 nM | 6.3 nM | 4.7 nM | 9.3 nM | 4.7 nM | 9.3 nM | 1.2 nM | 9.6 nM | 2 nM | 
